One may read the IC50 as the concentration that gives 50% inhibition. A lower IC50 goes with higher potency.

“Also recorded” adds a separate entry of the source. Read-outs that look alike come from different tables or passages of the source. Bounds are passed on as bounds.

Consider five compounds from paper PMC2933822 (Chemical research in toxicology, 2010).

The subject of data set [1] is cisplatin-resistant derivative cell line A2780CIS. Particulars: cited from earlier work.
The subject of data set [2] is A2780 human ovarian carcinoma cells. To be noted: cited from earlier work.
Data set [3] deals with Human HaCaT keratinocytes. To be noted: cited from earlier work.
A further data set deals with a number of cell lines. Particulars: photoactivated; cited from earlier work.
The next data set deals with HaCaT, A2780, A2780CIS. As to the kind of experiment: Photo- and dark cytotoxicity stated in words across the cell lines. The class given is cell-based, human. Particulars: UVA 365 nm irradiation. The method, boiled down: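 HaCaT keratinocytes (DMEM, 5% FBS, 1% non-essential amino acids) and A2780 or A2780CIS cells (RPMI, 10% FBS) were grown at 37 °C without antibiotics. Cells were PBS-washed, then exposed 1 h at 37 °C to test compound in EBSS. They received 5 J cm−2 UVA (1.77 mW cm−2, λmax 365 nm, <320 nm filtered), with sham-irradiated parallel dark plates. Read-out was neutral red uptake. IC50s came from non-linear regression, 2-4 experiments in triplicate.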

Data set [4] has as its system A2780 human ovarian carcinoma cells. Put plainly: Phototoxicity / dark cytotoxicity, neutral red uptake assay, UVA. To be noted: for IC50: neutral red dye uptake; for IC50 (cisplatin)/IC50(photoPt): A2780, fold difference vs cisplatin under identical conditions. It counts as cell-based. The method, boiled down: (§1)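 Cells were kept antibiotic-free in RPMI with 10% FBS at 37 °C in 5% CO2. They were washed in PBS, then given the test compound in EBSS for 1 h at 37 °C. Light plates received 5 J cm−2 UVA (1.77 mW cm−2, λmax 365 nm, below 320 nm filtered); dark plates were sham irradiated in parallel. Read-out was neutral red uptake. IC50 came from non-linear regression, 2-4 experiments in triplicate. The ratio is cisplatin IC50 (same conditions) over complex IC50.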

The subject of data set [5] is Human HaCaT keratinocytes. As to the kind of experiment: Phototoxicity / dark cytotoxicity, neutral red uptake assay, UVA. It counts as cell-based. Particulars: for IC50: HaCaT.
A further data set concerns DNA. Put plainly: Comet assay. It counts as cell-based, human. To be noted: +UVA 5 J cm^−2, then H2O2.
In data set [6] the test system is cisplatin-resistant derivative cell line A2780CIS. As to the kind of experiment: Phototoxicity / dark cytotoxicity, neutral red uptake assay, UVA. The class given is cell-based, human. Particulars: for IC50: neutral red dye uptake. The procedure, abridged: as §1
Setting [7] is: +365 nm (5 J cm^−2 UVA), 1 h treatment, neutral red dye uptake.
The mark [8] stands for this setting: Dark (sham irradiated), neutral red dye uptake.

For “trans,trans,trans-[Pt(N3)2(OH)2(NH3)(py)] [Complex 7t]”, the “IC50 (cisplatin)/IC50(photoPt)” value in [1] is recorded as 15.4; in [2], 80.0; in data set [3] it was 21.2. Also, the “fold more cytotoxic following irradiation than treatment with cisplatin” value with a number of cell lines was “up to 90 ×”. The “phototoxicity / photocytotoxicity” value in the data set with HaCaT, A2780, A2780CIS is on record as “the most phototoxic molecule tested; also recorded: the most phototoxic complex which still maintains dark stability”.
For “cis,trans,cis-[Pt(N3)2(OH)2(NH3)(propylamine)] [Complex 4c]”, the concentration for half-maximal inhibition (IC50) was 93.4 µM in [4] (A2780, +365 nm (5 J cm^−2 UVA)); > 257 µM in data set [4] (A2780, Dark (sham irradiated)); 204 µM in data set [5] (setting [7]); > 257 µM in data set [5] (setting [8]). For the same compound, the “IC50 (cisplatin)/IC50(photoPt)” value in [4] came out at 1.6.
In the case of “cis,trans,cis-[Pt(N3)2(OH)2(NH3)(pyridine)] [Complex 7c]”, the half-inhibitory concentration (IC50) in data set [4] (A2780, +365 nm (5 J cm^−2 UVA)) is 79.6 µM; in data set [4] (A2780, Dark (sham irradiated)), > 244 µM; in data set [6] (+365 nm (5 J cm^−2 UVA)) it was 109 µM; in data set [6] (Dark (sham irradiated)), > 244 µM; in data set [5] (setting [7]) it was 101 µM; in [5] (setting [8]), > 244 µM. The entries for the “IC50 (cisplatin)/IC50(photoPt)” value in data set [4] and in data set [6] (fold difference vs cisplatin under identical conditions) were 1.9 and 2.4, respectively. Moreover, the “inhibition of DNA migration (DNA crosslinking), irradiated samples” value with DNA is “more effective at inhibiting DNA migration (at low doses)”. Further, the “fold less phototoxic than 7t” value in data set [5] (HaCaT cells, UVA) is “approximately 10 fold”. In the data set with HaCaT, A2780, A2780CIS, the “phototoxicity / photocytotoxicity” value is “the most phototoxic cis compounds investigated”.
Turning to `CN(C)CCCN1c2ccccc2Sc2ccc(Cl)cc21` [CPZ, Chlorpromazine, reference compound], the 50% inhibitory concentration (IC50) in data set [5] (Homo sapiens, light or radiation study) stood at 240 µM; in data set [5] (Homo sapiens, light or radiation study, 1 h) it was 9 µM.
“cis,trans,cis-[Pt(N3)2(OH)2(NH3)(pentylamine)] [Complex 6c]”: the IC50 in [4] (A2780, +365 nm (5 J cm^−2 UVA)) is > 240 µM; in data set [4] (A2780, Dark (sham irradiated)), > 240 µM; in [6] (+365 nm (5 J cm^−2 UVA)), > 240 µM; in data set [6] (Dark (sham irradiated)), > 240 µM; in data set [5] (setting [7]), 224 µM; in [5] (setting [8]), > 240 µM. Also, the “IC50 (cisplatin)/IC50(photoPt)” value in data set [4] came out at 0.6.
